Inconclusive results are not listed.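 Rule for the calls, unless noted: active = inhibition over a set limit, the all-compound mean plus 3 SD, in both replicate runs; inconclusive = over that limit in just one replicate run; inactive = at or under that limit in both runs.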
Tests used:
[1] = S. cerevisiae growth inhibition in permissive medium (OD615), pilot counter-assay for S. cerevisiae lifespan shortening project, permissive growth control (AID 705;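 active = growth inhibition above 25% in both replicates, a cutoff set 3 SD above the mean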); settings: OD615, 24 h, at 10 µM, stronger effect = higher value
In short: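 System: engineered DeaD yeast; Medium: permissive raffinose/galactose medium; Compound dosing: 10 µM single dose, 0.25% DMSO; Incubation: 4 h cell pre-growth, 24 h exposure at 30 °C; Technique: OD at 615 nm; Evaluation: growth inhibition from lowered OD615 after 24 h.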

[2] = S. cerevisiae growth inhibition in restrictive medium, OD615, pilot screen, restrictive growth control, yeast lifespan reduction project (AID 706;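 active = growth inhibition above a set limit, 3 SD over mean compound inhibition, in both replicates, cut at about 43% in these data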;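 note: modified DeaD lifespan yeast strain shifted to restrictive glucose medium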); settings: OD615, 48 h, at 10 µM, stronger effect = higher value
In short: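 Material: modified S. cerevisiae; buffer or medium: CSMM-D glucose medium; doses: one concentration, 10 µM final, 0.25% DMSO; incubation: 48 h compound exposure at 30 °C; detection: optical density at 615 nm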

[3] = doxorubicin toxicity protection in MRP-1 cells – H69AR cells, CellTiter-Glo, duplicate, MRP-1 activator project, pilot screen (AID 807;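 active = viability increase at or above a cutoff of the median across tested compounds plus 3 SD, cut at about 8.5% in these data, passing the limit was not always enough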;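 note: compound pretreatment 18-22 h then 72 h combined with doxorubicin; 0% = doxorubicin alone and 100% = vehicle without doxorubicin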); settings: H69AR viability with doxorubicin, CellTiter-Glo luminescence; at 10 µM; stronger effect = higher value
[4] = viability of HCT116 without oncogenic beta-catenin – human colon tumor cells, pilot screen (AID 823;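 active = cell viability at or below a set limit in both duplicate runs, the limit being the all-compound median minus 4 SD, cut at about 23% in these data, passing the limit was not always enough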;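 note: 0% = wells killed by 20 µM Hyamine and 100% = untreated DMSO cell wells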); settings: HCT116 beta-catenin knockout viability, CellTiter-Glo, 60 h; at 10 µM; stronger effect = lower value
[5] = viability of PTEN-null HCT116 cells – cell-based, HCT116 clonal line, CellTiter-Glo, pilot screen (AID 824;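 active = viability at or below 27.92% in each of two runs, the all-compound median minus 4 SD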;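 note: 0% = 20 µM Hyamine control and 100% = vehicle cell control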); settings: HCT116 PTEN-deleted viability, 60 h, at 10 µM, stronger effect = lower value
[6] = RAM pathway blockade in budding yeast – dse1pr::URA3 reporter, 5-FOA selection, pilot screen (AID 869);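 note: 0% = DMSO wells with no growth and 100% = 10 µM 1-NA-PP1 with full growth; RAM network block rescues cells from 5-FOA so hits raise OD615 growth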; settings: S. cerevisiae dse1pr::URA3 5-FOA growth, OD615, 2 d; at 10 µM; stronger effect = higher value; strain carries analog-sensitive mutant Cbk1 kinase
[7] = RAM signaling pathway blockade in yeast – S. cerevisiae, Pdr1DBD-CYC8 efflux-inhibited sensitized strain, primary screen (AID 1298;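 active = RAM network inhibition above 8.4% in each of two replicates, 3 SD over the compound average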;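 note: 0% = DMSO untreated cells without growth and 100% = 10 µM 1-NA-PP1 full growth; higher means more yeast growth rescued from 5-FOA killing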); settings: S. cerevisiae cbk1-as DSE1-URA3 strain, 5-FOA growth OD615, 2 d; at 50 µM; stronger effect = higher value

O=c1c2cnn(-c3ccccc3)c2ncn1Cc1ccccc1F
inactive: growth inhibition [1] -1.06% | growth inhibition [2] 9.05% | viability increase [3] -0.65% | viability [4] 93% | viability [5] 88.6% | inhibition [6] -0.06% | RAM network inhibition [7] 4.95%

O=C1c2cccc3cccc(c23)C(=O)N1c1nccs1
inactive: growth inhibition [1] -1.67% | growth inhibition [2] 0% | viability increase [3] 0.23% | viability [4] 104% | viability [5] 106% | inhibition [6] 1.98% | RAM network inhibition [7] 6.64%

CC(C)N1C(=O)CCC1C(=O)NCCc1ccc(Cl)cc1 (stereo not given)
inactive: growth inhibition [1] -1.75% | growth inhibition [2] 3.14% | viability increase [3] 0.32% | viability [4] 100% | viability [5] 97.3% | inhibition [6] 0.29% | RAM network inhibition [7] -0.47%

CC(=O)N(c1ccc(C)cc1)C1C=CS(=O)(=O)C1 (stereo not given)
inactive: growth inhibition [1] -8.96% | growth inhibition [2] 7.8% | viability increase [3] -0.41% | viability [4] 101% | viability [5] 105% | inhibition [6] 0.6% | RAM network inhibition [7] 7.21%

O=c1c2c3c(sc2nc2n1CCCCC2)CCCC3
inactive: growth inhibition [1] -12.6% | growth inhibition [2] -15.5% | viability increase [3] -1.02% | viability [4] 90.4% | viability [5] 85.6% | inhibition [6] 0.635% | RAM network inhibition [7] 0.62%

O=C(C1CCCN(S(=O)(=O)c2cccc3cccnc23)C1)N1CCN(c2ccccc2F)CC1 (stereo not given)
inactive: growth inhibition [1] -5.55% | growth inhibition [2] 7.3% | viability increase [3] -0.18% | viability [4] 73.2% | viability [5] 76.5% | inhibition [6] -0.265% | RAM network inhibition [7] 2.98%

O=C(Nc1cccnc1)c1ccccc1F
inactive: growth inhibition [1] -7.93% | growth inhibition [2] 4.54% | viability increase [3] -0.03% | viability [4] 103% | viability [5] 103% | inhibition [6] 0.88% | RAM network inhibition [7] 2.95%

CCOc1ccc2nc(N3CCC(C(=O)Nc4nnc(CC)s4)CC3)sc2c1
inactive: growth inhibition [1] -13.1% | growth inhibition [2] -21.7% | viability increase [3] -0.45% | viability [4] 95.8% | viability [5] 95.1% | inhibition [6] 2.67% | RAM network inhibition [7] 6.98%

O=C(c1oc(=O)c2ccccc2c1-c1ccccc1)N1CCC(O)CC1
inactive: growth inhibition [1] -2.27% | growth inhibition [2] -0.17% | viability increase [3] -2.96% | viability [4] 97.6% | viability [5] 91.6% | inhibition [6] 1.25% | RAM network inhibition [7] 1.92%

COc1ccccc1NC(=O)CSc1nc(O)cc(=O)n1-c1ccccc1OC
inactive: growth inhibition [1] -0.915% | growth inhibition [2] -0.015% | viability increase [3] 0.76% | viability [4] 100% | viability [5] 100% | inhibition [6] 0.485% | RAM network inhibition [7] 3.1%

Cc1cccc(OCCCC(=O)Nc2ccc(N3CCOCC3)cc2)c1
inactive: growth inhibition [1] -17% | growth inhibition [2] -11.5% | viability increase [3] -0.5% | viability [4] 90.7% | viability [5] 96.8% | inhibition [6] 2.59% | RAM network inhibition [7] 3.73%

Cc1cccc(Cn2c(N(C)Cc3ccccc3)nc3c2c(=O)[nH]c(=O)n3C)c1
inactive: growth inhibition [1] -0.355% | growth inhibition [2] -7.32% | viability increase [3] -2.61% | viability [4] 75.6% | viability [5] 64.8% | inhibition [6] 2.08% | RAM network inhibition [7] 2.26%

Cc1ccc(C)n1-n1c(C)nc2scc(-c3cccs3)c2c1=O
inactive: growth inhibition [1] -13.1% | growth inhibition [2] 1.95% | viability increase [3] -3.42% | viability [4] 72.1% | viability [5] 71.6% | inhibition [6] 0.72% | RAM network inhibition [7] 2.2%

Cc1c(NC(=O)Oc2ccccc2)sc(=S)n1C
inactive: growth inhibition [1] 14.5% | growth inhibition [2] 34.4% | viability increase [3] -3.22% | viability [4] 102% | viability [5] 98.2% | inhibition [6] 1.32% | RAM network inhibition [7] 0.99%

COc1ccccc1S(=O)(=O)Cc1ccc(C(=O)NCc2ccc3c(c2)OCO3)o1
inactive: growth inhibition [1] -4.21% | growth inhibition [2] -26.9% | viability increase [3] -2.83% | viability [4] 91.9% | viability [5] 87.4% | inhibition [6] 1.9% | RAM network inhibition [7] 6.73%

Reference: PubChem BioAssay
